Results taken from ChEMBL document CHEMBL1131544, “Synthesis and antioxidant activity of novel amphipathic derivatives of tea polyphenol” (Bioorg Med Chem Lett, 1998).

What was measured:
Format in all cases: functional
[1] = Inhibitory activity against lipid peroxidation of egg-phosphatidylcholine (PC) liposome caused by water-soluble radical initiator [2,2'-azobis(2-amidinopropane) dihydrochloride] (AAPH)
Procedure, shortened: (§1)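 Egg PC liposome peroxidation driven by water-soluble initiator AAPH (0.21 M aqueous stock, 150 µl) with sample in DMSO; 37°C for 20 min, capped tube. TBA reagent (0.375% TBA, 15% TCA, 0.25 N HCl) added, 100°C 15 min, cooled, spun; thiobarbituric acid reactive substances measured at 535 nm to give IC50.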

[2] = Inhibitory activity against lipid peroxidation of egg-phosphatidylcholine (PC) liposome caused by lipid-soluble radical initiator [2,2'-azobis(2,4- dimethylvaleronitrile] (AMVN)
Procedure, shortened: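 Egg PC liposomes (0.65 ml) incubated with sample in DMSO plus AMVN (8 mM DMSO stock) and water, 37°C, 20 min, capped tube. Stopped with thiobarbituric acid/trichloroacetic acid/HCl, heated 100°C 15 min, ice-cooled, centrifuged; TBARS in supernatant read at 535 nm. IC50 against lipid peroxidation.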

[3] = Inhibitory activity against lipid peroxidation of egg-phosphatidylcholine (PC) liposome caused by water-soluble radical initiator [2,2'-azobis(2-amidinopropane) dihydrochloride] (AAPH); strongly aggregated and precipitated the lipids, hence not eva luated; procedure, shortened: as §1

Compound | IC50 [1] [µM] | IC50 [2] [µM] | IC50 [3]
C=CCSCc1c(O)c(CSCC=C)c2c(c1O)C[C@@H](OC(=O)c1cc(O)c(O)c(O)c1)[C@@H](c1cc(O)c(O)c(O)c1)O2 | 11.6 | > 500 | –
O=C(O[C@@H]1Cc2c(O)c(CSCc3ccccc3)c(O)c(CSCc3ccccc3)c2O[C@@H]1c1cc(O)c(O)c(O)c1)c1cc(O)c(O)c(O)c1 | 9.6 | 432 | –
CCCCCCCCSCc1c(O)c(CSCCCCCCCC)c2c(c1O)C[C@@H](OC(=O)c1cc(O)c(O)c(O)c1)[C@@H](c1cc(O)c(O)c(O)c1)O2 | 7.9 | 60 | –
CCCCCCCCCCCCCCCCSCc1c(O)c(CSCCCCCCCCCCCCCCCC)c2c(c1O)C[C@@H](OC(=O)c1cc(O)c(O)c(O)c1)[C@@H](c1cc(O)c(O)c(O)c1)O2 | – | – | No effect
CCCCCCCCSCc1c(O)c(CSCCCCCCCC)c2c(c1O)[C@H](SCCO)[C@@H](OC(=O)c1cc(O)c(O)c(O)c1)[C@@H](c1cc(O)c(O)c(O)c1)O2 | 8.8 | 60.8 | –
O=C(O[C@@H]1Cc2c(O)cc(O)cc2O[C@@H]1c1cc(O)c(O)c(O)c1)c1cc(O)c(O)c(O)c1 [EPIGALOCATECHIN GALLATE] | 20.8 | > 500 | –
CCCCCCCCOC(=O)c1cc(O)c(O)c(O)c1 [OCTYL_GALLATE] | 18.6 | 188 | –
O=C(O[C@H]1[C@@H](c2cc(O)c(O)c(O)c2)Oc2cc(O)cc(O)c2[C@@H]1SCCO)c1cc(O)c(O)c(O)c1 | 20.5 | > 500 | –
COC(=O)CSCc1c(O)c(CSCC(=O)OC)c2c(c1O)C[C@@H](OC(=O)c1cc(O)c(O)c(O)c1)[C@@H](c1cc(O)c(O)c(O)c1)O2 | 12 | > 500 | –
CCCCCCCCSCc1c(O)c(CSCCCCCCCC)c2c(c1O)[C@H](SCCCCCCCC)[C@@H](OC(=O)c1cc(O)c(O)c(O)c1)[C@@H](c1cc(O)c(O)c(O)c1)O2 | 135 | 19.4 | –
CCCCCCCCCCCCCCCCCCNC(=O)Oc1c(O)cc(C(=O)O[C@@H]2Cc3c(O)cc(O)cc3O[C@@H]2c2cc(O)c(O)c(O)c2)cc1O | 24.6 | 22.1 | –
Cc1c(C)c2c(c(C)c1O)CC[C@@](C)(CCC[C@H](C)CCC[C@H](C)CCCC(C)C)O2 [ALPHA-TOCOPHEROL] | 40.3 | 5.9 | –
CCCCCCCCCCCCCCCCCCSCc1c(O)c(CSCCCCCCCCCCCCCCCCCC)c2c(c1O)C[C@@H](OC(=O)c1cc(O)c(O)c(O)c1)[C@@H](c1cc(O)c(O)c(O)c1)O2 | – | – | No effect
